miR122 inh = miR-122 inhibition in Huh7 cells; Huh7 miR-122 Renilla luciferase sensor, 48 h; neutral wells = 0, positive control = 100; activation (reporter increase), % at 12.5 µM; 0.3% of 340,000 active; AID 602342;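 active means mean replicate activation score at least 90 and every replicate individually at or above 90; inconclusive means only one of the two criteria met; inactive means neither criterion met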;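 further: higher luciferase means less miR-122 activity so hits act as miR-122 inhibitors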
MLL AF4-AF9 inh = blocks AF4 peptide binding to human AF9; P42568; AlphaScreen, biotin-AF4 peptide binding to FLAG-AF9; inhibition, % at 10 µM; 0.47% of 350,000 active; AID 651704;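 active means every replicate reaching a set inhibition limit, whatever the replicate mean, cut at about 25% in these data; inconclusive means mean inhibition reaches that limit but some replicates miss it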
ERAP1 HTS inh = blocks human ERAP1 aminopeptidase activity. AID 652197. 0.15% of 340,000 active. inhibition, % at 10.7 µM. recombinant ERAP1, Leu-AMC fluorescence, 60 min. Q9NZ08;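 active means mean replicate inhibition of at least 30%, or all replicates individually reaching that 30% level; inactive means mean below 30% and not every replicate reaching it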
Target sequence (Q9NZ08 whole entry, looked up): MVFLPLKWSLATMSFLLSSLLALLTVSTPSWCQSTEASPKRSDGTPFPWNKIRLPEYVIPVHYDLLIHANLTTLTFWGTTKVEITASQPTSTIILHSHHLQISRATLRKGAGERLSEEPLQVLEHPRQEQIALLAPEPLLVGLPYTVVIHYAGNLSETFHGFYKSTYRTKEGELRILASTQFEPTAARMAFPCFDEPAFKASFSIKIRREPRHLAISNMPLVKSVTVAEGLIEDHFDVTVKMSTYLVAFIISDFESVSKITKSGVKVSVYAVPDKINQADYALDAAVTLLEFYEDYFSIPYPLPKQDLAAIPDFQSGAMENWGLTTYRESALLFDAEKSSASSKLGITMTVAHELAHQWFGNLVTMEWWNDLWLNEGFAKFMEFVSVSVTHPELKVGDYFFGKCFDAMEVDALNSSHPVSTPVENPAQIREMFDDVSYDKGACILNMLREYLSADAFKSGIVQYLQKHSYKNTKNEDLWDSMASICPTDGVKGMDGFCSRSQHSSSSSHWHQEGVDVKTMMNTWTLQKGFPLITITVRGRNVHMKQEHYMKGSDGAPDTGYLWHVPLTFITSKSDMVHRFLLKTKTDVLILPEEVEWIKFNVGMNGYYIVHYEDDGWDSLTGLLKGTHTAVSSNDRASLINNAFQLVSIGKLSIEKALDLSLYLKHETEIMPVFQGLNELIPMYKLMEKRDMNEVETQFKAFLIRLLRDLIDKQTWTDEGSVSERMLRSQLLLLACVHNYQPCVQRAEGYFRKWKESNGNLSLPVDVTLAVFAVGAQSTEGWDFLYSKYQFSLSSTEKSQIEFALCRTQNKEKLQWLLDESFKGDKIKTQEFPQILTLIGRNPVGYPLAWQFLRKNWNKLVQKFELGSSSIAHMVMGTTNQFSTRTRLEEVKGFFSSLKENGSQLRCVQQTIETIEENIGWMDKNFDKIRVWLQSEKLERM
Rtt109 HAT inh = inhibitors of Candida albicans Rtt109/Vps75 histone acetyltransferase. 0.16% of 330,000 active. AID 540336. Q5AAJ8. purified Rtt109/Vps75, ThioGlo CoA-SH fluorescence, 4 h. inhibition, % at 34.9 µM;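 active means inhibition of at least 50% in every replicate; inconclusive means best replicate reaches 50% inhibition but some replicates fall short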
S100A4 MyoIIA = inhibitors of human S100A4 binding to myosin IIA peptide; P26447; S100A4/TAMRA-MyoIIA peptide fluorescence polarization; inhibition, % at 10.7 µM; 0.14% of 360,000 active; AID 652163;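 active means mean inhibition of at least 70% across replicates, with every replicate also reaching that level; inconclusive means mean inhibition reaches 70% but some replicates fall short; inactive means mean inhibition below 70%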
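incubation = readout 5 min after mixing, signal stable up to 60 min | system = S100A4 monomer protein | buffer or medium = HEPES pH 7.2 with CaCl2, KCl, NaCl, DTT, Triton | benchmarks = neutral control DMSO, positive control TFP | also added = fluorescent myosin IIA peptide, 5 nM | compound dosing = one concentration per compound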
Numbers stand for hits; – = inactive; ? = inconclusive; · = not tested or not shown; [ ] = remark or other dose. Compounds with a hit are over-represented: about 0.86% of the library has one in this group of screens.

SMILES	miR122 inh	MLL AF4-AF9 inh	ERAP1 HTS inh	Rtt109 HAT inh	S100A4 MyoIIA
Cc1ccccc1S(=O)(=O)N1[C@H](C#N)[C@H](c2ccc(C#CC3CCCC3)cc2)[C@H]1CO	·	–	–	·	–
Fc1ccccc1CSc1nnc(-c2cccnc2)o1	·	–	–	–	–
CN(C)CCCN(C(=O)c1cc(Cl)sc1Cl)c1nc2cc3c(cc2s1)OCO3	·	28	–	–	–
CCc1ccc(NS(=O)(=O)c2ccc(C)c(C(=O)N3CCOCC3)c2)cc1	·	–	83.4	–	–
O=C(C[C@H]1CC[C@@H]2[C@H](COC[C@@H](O)CN2S(=O)(=O)c2cccc(Cl)c2)O1)NC1CCCC1	–	26.2	–	·	–
CCCNC(=O)C[C@@H]1CC[C@H]2[C@H](COc3ccc(NC(=O)c4ccc(C(F)(F)F)cc4)cc3C(=O)N2C)O1	–	–	–	·	–
CO[C@H]1CC[C@H]2CCN(C)C(=O)[C@@H](C)[C@H](OC)CN(C)C(=O)c3cc(C#N)ccc3OC[C@@H]1O2	·	–	–	·	–
COc1cccc(NS(=O)(=O)c2ccc3c(c2)N(C(C)=O)CCO3)c1	195.1	–	–	–	–
[O-]/C(=C(\C(=S)NCc1ccccc1)[n+]1ccccc1)c1ccc(Cl)s1	173.1	–	–	–	–
[C-]#[N+][C@H](O[C@@H]1O[C@H](CO)[C@@H](O)[C@H](O)[C@H]1O)c1ccccc1	–	–	–	–	–
O=C(Nc1ccc(Cl)cc1)N[C@@H]1CC[C@@H](CCn2cc(-c3ccccc3F)nn2)O[C@@H]1CO	·	–	–	·	–
CC(C)NC(=O)N(C)C[C@H]1Oc2ccc(NC(=O)CCN3CCOCC3)cc2CC(=O)N([C@@H](C)CO)C[C@H]1C	–	–	–	·	–
CC(Sc1nnc(-c2cccnc2)n1C)C(=O)N1CCOCC1 (stereo unspecified)	–	–	30.5	–	–
O=C(NCC[C@H]1CC[C@@H](NS(=O)(=O)c2ccc(Cl)cc2)[C@H](CO)O1)Nc1ccc(F)cc1	·	–	–	·	–
C=CC(=C)CC(NC)c1ccccc1 (stereo unspecified)	–	28	–	–	–
CC(=O)Nc1ccc(NS(=O)(=O)c2cc(-c3cnc(C4CC4)o3)ccc2C)cc1	–	–	–	–	–
O=C(/C=C/c1ccc2c(c1)OCO2)NCCSCc1ccc(Cl)cc1Cl	–	·	·	–	·
COCCNC(=O)C[C@@H]1CC[C@@H]2[C@H](COc3ccc(NC(C)=O)cc3C(=O)N2C)O1	–	·	·	·	·
CO[C@H]1CC[C@H]2CCN(C)C(=O)[C@@H](C)[C@H](OC)CN(C)C(=O)c3cc(C#N)ccc3OC[C@H]1O2	·	–	–	·	98
Cc1ccc(S(=O)(=O)N(C)C[C@H]2OCCCC[C@@H](C)Oc3ccc(NC(=O)CCCN(C)C)cc3C(=O)N([C@@H](C)CO)C[C@H]2C)cc1	–	–	–	·	–
COc1cc(CNc2ncc(-c3ccc(Br)cc3)n2C)cc(OC)c1O	–	25.3	–	–	–
O=C(N/N=C/c1ccc2c(c1)OCO2)c1ccc2c(c1)OCCO2	·	·	·	–	·
CCOC(=O)c1c(C)n(-c2ccc(C)cc2)c2ccc(OCC(O)CN3CCN(C)CC3)cc12 (stereo unspecified)	·	41.1	–	–	–
COc1ccc(-c2ccc3c(c2)O[C@H](CN(C)Cc2ccccc2C(=O)O)[C@H](C)CN([C@H](C)CO)S3(=O)=O)cc1	–	–	–	·	–
CC1=C(N2CCOCC2)CCC1=O	·	–	·	–	85.5
COc1cc(OC)c2c(-c3ccccc3)cc(=O)oc2c1C(CCN1CCN(c2ccccc2)CC1)c1ccc(N(C)C)cc1 (stereo unspecified)	–	–	·	–	–
Cc1ccc(S(=O)(=O)Nc2ccc3c(c2)CCC3)cc1	167	·	·	–	·
CCC(C)NC(=O)C1CCN(S(=O)(=O)c2cc([N+](=O)[O-])ccc2Cl)CC1 (stereo unspecified)	–	–	·	54.1	–

Screening data (PubChem)
